Each structure is given as a SMILES string. Screen size: about 2,500 compounds; about 460 (18%) were called active.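 Rule for the calls: active = mean activation above a cutoff of low control average plus 3 SD from the earlier screen (cut at about 12% in these data); inactive = the rest.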 The list is a sample of the results.

The nature of the experiment: IANBD-channel fluorescence artefacts in buffer – biochemical, artefact control for cardiac RTF calcium sensitizer project, confirmation (AID 504382). The settings on record: IANBD fluorescence interference counterscreen, EC20 Ca2+, at 7.2 µM, active compounds read high, scaled: EC20 calcium 0, EC100 calcium 100. The method, boiled down:
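Medium: MOPS buffer, 190 mM, with KCl, MgCl2, EGTA, NTA, DTT, pH 7.20; Dosing: one dose of 7.2 µM, 0.7% DMSO; Probe or stimulus: calcium at EC20 level, 0.472 mM final; Incubation: 15 min, 25 °C; Evaluation: compound fluorescence interference relative to control well signal range; Signal: fluorescence, 480/540 nm.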
In general terms: A counterscreen serves to expose hits that act by an unwanted route or on another target.
As to `Nc1ccc2c3c(cccc13)CC2`, the fluorescence artifact activation was 0.07% (inactive).

For the compound `COc1ccc(C2c3ccc(O)cc3Oc3ncn(Cc4ccco4)c(=N)c32)cc1` (stereo not given), the fluorescence artifact activation is 0.14% (inactive).

In the case of `Cc1ccnc(NC(=O)c2ccc(Br)s2)c1`, the fluorescence artifact activation was 0.08% (inactive).

On to `O=C(NCC(=O)N(Cc1cccs1)C(C(=O)NC1CCCCC1)c1ccncc1)c1ccco1` (stereo not given), for which the fluorescence artifact activation was 0.04% (inactive).

Take `COc1ccc(NC(=O)CC2C(=O)N(Cc3ccco3)C(=S)N2C(C)C)cc1` (stereo not given): the fluorescence artifact activation is 23.2% (active).

With `CN1CCc2c(sc3c2C(=O)NC(c2ccco2)N3)C1` (stereo not given), the fluorescence artifact activation was 0.18% (inactive).

As for `COc1ccc(CNC(=O)C(C#N)c2nc3ccccc3nc2N2CCCC2)cc1` (stereo not given), the fluorescence artifact activation is -0.08% (inactive).

For the compound `O=C(NCCCN1CCOCC1)C(=O)NCc1ccco1`, the fluorescence artifact activation is 0.11% (inactive).

In the case of `CC1(C)CC2(CCCN(C(=S)Nc3ccccc3)C2)CCO1` (stereo not given), the fluorescence artifact activation is 0.12% (inactive).

On to `Cn1ncc(N=Cc2c(O)ccc3ccccc23)c1C(=O)Nc1cccc(Cl)c1`, for which the fluorescence artifact activation is 0.09% (inactive).

Regarding `CC1(C)CC2CC(C)(CN2CC(=O)C(C#N)c2ccccc2)C1` (stereo not given), the fluorescence artifact activation is 0.12% (inactive).

Turning to `CN(Cc1ccccc1)C(=O)c1[nH]cnc1C(=O)NCc1ccccc1`, the fluorescence artifact activation was 12.7% (active).

Regarding `CN(C)c1ccc(/C=C/C(=O)c2cccc(Br)c2)cc1`, the fluorescence artifact activation is 0.06% (inactive).

For the compound `C[C@@H]1CC=C[C@H]2[C@H]1C(=O)N(Cc1ccccc1)[C@H]2c1ccc(-c2cc3ccccc3s2)cc1F`, the fluorescence artifact activation is 0.21% (inactive).

Turning to `CC(OC(=O)/C(C#N)=C/c1ccc(N(C)C)cc1)C(=O)N(C)c1ccccc1` (stereo not given), the fluorescence artifact activation was 0.19% (inactive).

Regarding `CCOc1ccc(CCNC(=O)C2CCCN(S(=O)(=O)N3CCOCC3)C2)cc1OCC` (stereo not given), the fluorescence artifact activation is -0.05% (inactive).

As for `COc1cc(N2CCCC2)c(OC)cc1/C=C(/C#N)c1ccc(Br)cc1`, the fluorescence artifact activation was 0.93% (inactive).

On to `O=C(O)c1ccc2c(c1)S(=O)(=O)c1ccccc1C2=O`, for which the fluorescence artifact activation is 0.03% (inactive).

As to `CCc1nc(Nc2ccc(O)cc2)c2oc3ccccc3c2n1`, the fluorescence artifact activation is 20.3% (active).

On to `O=c1oc2c(O)cccc2cc1-c1nc2ccccc2[nH]1`, for which the fluorescence artifact activation is 0.04% (inactive).

For the compound `CN1C(=O)NC(c2ccccc2[N+](=O)[O-])C2=C1CCCC2=O` (stereo not given), the fluorescence artifact activation is 0.1% (inactive).

Regarding `Cc1cc(NC(=O)/C(C#N)=C/c2ccc(-c3ccc(SC(F)F)cc3)o2)n(-c2ccccc2)n1`, the fluorescence artifact activation is 291% (active).

Take `COc1ccc(C2C(C(=O)c3cccs3)=C(O)C(=O)N2c2nncs2)cc1` (stereo not given): the fluorescence artifact activation is 5.56% (inactive).

Regarding `CCCCCCCCOc1ccc(C2OC34CCCCC3C(C#N)(C#N)C2(C#N)C(=N)O4)cc1` (stereo not given), the fluorescence artifact activation is 4.01% (inactive).

Regarding `CC(=O)Oc1ccc2c(c1)Oc1cc(OC(C)=O)ccc1C21OC(=O)c2ccccc21`, the fluorescence artifact activation was 13.6% (active).

Take `CCCCCCc1cc2cc(-c3nnc(-c4ccccc4)o3)c(=O)oc2cc1O`: the fluorescence artifact activation is 0.03% (inactive).

Consider `COc1cccc(C2C=C(c3ccc(Br)s3)Nc3ncnn32)c1OC` (stereo not given), for which the fluorescence artifact activation is -0.01% (inactive).

As for `CCN(CC)C(=O)Cn1c(C)c(/C=C/c2cc[n+](C)cc2)c2ccccc21`, the fluorescence artifact activation is 0.06% (inactive).

For the compound `O=C(NCC(=O)N(CC1CCCO1)C1(C(=O)NC2CCCCC2)CCCCC1)c1ccccc1` (stereo not given), the fluorescence artifact activation was -0.09% (inactive).

In the case of `COc1cc(/C=C2\SC(=Nc3ccc(Cl)c(C(=O)O)c3)NC2=O)c(Br)c(Br)c1O`, the fluorescence artifact activation was 17.6% (active).

For the compound `Cn1nc(-c2ccccc2)c2nc3ccccc3nc21`, the fluorescence artifact activation is 0.09% (inactive).

Take `Cc1noc(C)c1NC(=O)N(C)C[C@H]1Oc2c(NS(=O)(=O)c3cccs3)cccc2C(=O)N([C@H](C)CO)C[C@@H]1C`: the fluorescence artifact activation was -0.07% (inactive).

For the compound `CC1(c2cccc(Br)c2)NC(=O)NC1=O` (stereo not given), the fluorescence artifact activation was 16.7% (active).

As for `CSc1nc2ccccc2n1CC(=O)Nc1c(C)cccc1C`, the fluorescence artifact activation was 2.26% (inactive).

Consider `C=CCNC(=O)c1cccc2c1C(=O)c1ccc(N3CCCC3)cc1S2(=O)=O`, for which the fluorescence artifact activation was 0.04% (inactive).

As for `O=C(CN1C(=O)c2ccccc2C1=O)N1CCN=C1c1ccccc1`, the fluorescence artifact activation is 19.8% (active).

Consider `CCN(CC)c1ccc2cc(S(=O)(=O)c3ccc(Cl)cc3)c(=O)oc2c1`, for which the fluorescence artifact activation was 156% (active).

As for `O=C(NN=Cc1c(O)ccc2ccccc12)c1ccncc1`, the fluorescence artifact activation is -0.04% (inactive).

In the case of `Cc1noc(C)c1S(=O)(=O)N(C)C[C@H]1Oc2ccc(NC(=O)CCC(F)(F)F)cc2C(=O)N([C@H](C)CO)C[C@@H]1C`, the fluorescence artifact activation was 0.08% (inactive).

`O=C1NC(c2ccccc2)=C(c2nc3ccccc3s2)C(c2ccc(O)cc2)N1` (stereo not given): the fluorescence artifact activation was -0.03% (inactive).

Consider `Fc1ccc(CNCc2ccc(Br)cc2)cc1`, for which the fluorescence artifact activation was 0.02% (inactive).

Take `Cc1ccc(S(=O)(=O)N2CCOCC2)cc1C(=O)N1C(=O)c2cccc(N)c2C1=O`: the fluorescence artifact activation was 0.13% (inactive).

With `O=C1NC(=S)S/C1=C/c1ccc(N2CCOCC2)o1`, the fluorescence artifact activation was 1.59% (inactive).

As to `O=C(O)c1ccc(O)c(O)c1`, the fluorescence artifact activation was -0.01% (inactive).

Take `Cc1ccc(CN2CCN(Cc3ccc(-n4cccn4)cc3C)CC2CCO)cc1` (stereo not given): the fluorescence artifact activation is 37.2% (active).

`COc1ccc(C(Nc2ccc(S(=O)(=O)NCC3CCCO3)cc2)C(=O)NC(C)(C)C)cc1OC` (stereo not given): the fluorescence artifact activation is 0.01% (inactive).

Consider `Cn1cc(Cl)c(-c2nc3ccccc3[nH]2)n1`, for which the fluorescence artifact activation is 2.42% (inactive).

`O=c1oc2cc(O)ccc2cc1-c1nc2c(s1)CCc1ccccc1-2`: the fluorescence artifact activation was 0.02% (inactive).

For `CN1C(=O)/C(=C/C=C2\SCCN2C)OC1=S`, the fluorescence artifact activation was 1.7% (inactive).

Take `CCC(CC)c1nc(C#N)c(NC(C)c2ccccc2)o1` (stereo not given): the fluorescence artifact activation was 0% (inactive).

For `O=C(c1ccccc1)N1CCCCC1`, the fluorescence artifact activation was 2.65% (inactive).

As for `COc1ccc(CNCc2cccc(Cl)c2)cc1`, the fluorescence artifact activation is 0.14% (inactive).

Turning to `CCCCCCNC(=O)C(C#N)c1nc2ccccc2nc1N1CCCC1` (stereo not given), the fluorescence artifact activation was 0.17% (inactive).

`Cc1cc(C)nc(NC(=O)c2ccc(Cl)c(Cl)c2)n1`: the fluorescence artifact activation was 0.33% (inactive).

As for `CC1CN(CCCCOc2ccc3ccccc3c2)CC(C)O1` (stereo not given), the fluorescence artifact activation is 0.12% (inactive).

For the compound `CN(C)c1ccc(/C=C/c2cc[n+](C)cc2)cc1`, the fluorescence artifact activation is 14.5% (active).

For the compound `CC(C)(C)OC(=O)N1CCC(Cc2cc(-c3cccnc3)no2)(C(=O)O)CC1`, the fluorescence artifact activation is 3.74% (inactive).

Regarding `O=C(CCSc1ccccc1)N1CCN(C(=O)c2ccco2)CC1`, the fluorescence artifact activation is 25.9% (active).

For the compound `CCCCCCC(=O)N/N=C/c1ccco1`, the fluorescence artifact activation was 0.06% (inactive).

In the case of `Cc1ccc(NS(=O)(=O)c2ccc(C(=O)N3CCN(c4ncccn4)CC3)cc2)cc1`, the fluorescence artifact activation was 0.15% (inactive).
